In ChEMBL document CHEMBL1255372 (2008) one finds MIC data, which are given here for 15 molecules.

Values after ≈ are worked out from the molar mass of the structure shown.

What all share (format): functional
Assay [1] has as its system Klebsiella pneumoniae. The assay is described as follows: Antibacterial activity against Klebsiella pneumoniae isolate VA367 with blaKPC-3, qnrB19, blaTEM-1, blaSHV-11, blaSHV-12, aac(6')-1b genes by CLSI method.
In assay [2] the test system is Escherichia coli. The assay is described as follows: Antibacterial activity against Escherichia coli J53 transconjugated with Klebsiella pneumoniae isolate VA367 containing blaKPC-3, qnrB19, blaTEM-1, blaSHV-11, aac(6')-1b genes by CLSI method.
For assay [3], the system named is Klebsiella pneumoniae. Nature of the assay: Antibacterial activity against Klebsiella pneumoniae isolate VA375 with blaKPC-3, qnrA1, blaTEM-1, blaSHV-11 genes by CLSI method.
Assay [4] has as its system Escherichia coli. Nature of the assay: Antibacterial activity against Escherichia coli J53 transconjugated with Klebsiella pneumoniae isolate VA375 containing qnrA1, blaTEM-1, blaSHV-11genes by CLSI method.
The subject of assay [5] is Escherichia coli. The assay is described as follows: Antibacterial activity against Escherichia coli J53 by CLSI method.
Assay [6] relates to Escherichia coli. Nature of the assay: Antibacterial activity against Escherichia coli J53 transconjugated with Klebsiella pneumoniae isolate VA367 containing blaKPC-3, qnrB19, blaTEM-1, blaSHV-11, aac(6')-1b genes by Etest method. Summed up:
(§1)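 Test strains were E. coli J53 (rifampin-resistant recipient) transconjugants obtained by conjugation with the K. pneumoniae donor isolate. After overnight incubation, the donor–recipient mixture was plated on MacConkey agar containing ceftazidime (10 mg/liter) plus rifampin (100 mg/liter) to select transconjugants. Etest conditions are not described.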

Assay [7] deals with Klebsiella pneumoniae. The assay is described as follows: Antibacterial activity against Klebsiella pneumoniae isolate VA375 with blaKPC-3, qnrA1, blaTEM-1, blaSHV-11 genes by Etest method.
For assay [8], the system named is Escherichia coli. The assay is described as follows: Antibacterial activity against Escherichia coli J53 transconjugated with Klebsiella pneumoniae isolate VA375 containing qnrA1, blaTEM-1, blaSHV-11genes by Etest method. Summed up:
as §1

Assay [9] relates to Escherichia coli. The assay is described as follows: Antibacterial activity against Escherichia coli J53 by Etest method.
The subject of assay [10] is Klebsiella pneumoniae. Nature of the assay: Antibacterial activity against Klebsiella pneumoniae isolate VA367 with blaKPC-3, qnrB19, blaTEM-1, blaSHV-11, blaSHV-12, aac(6')-1b genes by Etest method.

As usually defined, the MIC is the least concentration at which growth counts as inhibited. A low value points to greater potency. Turning to `CCN1CCN(C(=O)N[C@@H](C(=O)N[C@@H]2C(=O)N3[C@@H]2SC(C)(C)[C@@H]3C(=O)O)c2ccccc2)C(=O)C1=O` [PIPERACILLIN], the minimal inhibitory concentration (MIC) in the assay on Klebsiella pneumoniae [1] is ≥ 128 µg/mL; in the assay on Escherichia coli [2], ≥ 128 µg/mL; in the assay on Klebsiella pneumoniae [3] it was ≥ 128 µg/mL; in the assay on Escherichia coli [4] it was ≥ 128 µg/mL; against Escherichia coli [5] it was ≤ 4 µg/mL.

Regarding `NCC[C@H](O)C(=O)N[C@@H]1C[C@H](N)[C@@H](O[C@H]2O[C@H](CN)[C@@H](O)[C@H](O)[C@H]2O)[C@H](O)[C@H]1O[C@H]1O[C@H](CO)[C@@H](O)[C@H](N)[C@H]1O` [AMIKACIN], the MIC in the assay with Klebsiella pneumoniae [1] is ≥ 64 µg/mL; with Escherichia coli [2], 16 µg/mL (≈ 27.3 µM); in the assay with Klebsiella pneumoniae [3], ≤ 2 µg/mL; in the assay on Escherichia coli [4], ≤ 2 µg/mL; against Escherichia coli [5], ≤ 2 µg/mL.

Regarding COLISTIN, the MIC amounted to 0.38 µg/mL in the assay on Escherichia coli [6], 1 µg/mL in the assay on Klebsiella pneumoniae [7], 0.38 µg/mL against Escherichia coli [8] and 0.38 µg/mL in the assay on Escherichia coli [9].

In the case of `C[C@H]1COc2c(N3CCN(C)CC3)c(F)cc3c(=O)c(C(=O)O)cn1c23.C[C@H]1COc2c(N3CCN(C)CC3)c(F)cc3c(=O)c(C(=O)O)cn1c23.O` [LEVOFLOXACIN], the MIC in the assay with Klebsiella pneumoniae [1] is ≥ 8 µg/mL; against Klebsiella pneumoniae [10], ≥ 32 µg/mL; in the assay on Escherichia coli [6] it was 0.75 µg/mL; against Klebsiella pneumoniae [7], 0.75 µg/mL; against Escherichia coli [8], 1.5 µg/mL; in the assay on Escherichia coli [5], ≤ 0.25 µg/mL. Further, in the assay on Escherichia coli [9], 0.25 µg/mL was the least that counted as inhibitory (MIC).

For `O=C(O)c1cn(C2CC2)c2cc(N3CCNCC3)c(F)cc2c1=O` [CIPROFLOXACIN], the results for the MIC in the assay with Klebsiella pneumoniae [10] and against Klebsiella pneumoniae [7] were ≥ 32 µg/mL and 0.75 µg/mL (≈ 2.26 µM), respectively.

With `C[C@@H](O)[C@H]1C(=O)N2C(C(=O)O)=C(S[C@@H]3CN[C@H](C(=O)N(C)C)C3)[C@H](C)[C@H]12` [MEROPENEM], the MIC against Klebsiella pneumoniae [1] is 2 µg/mL (≈ 5.22 µM); against Klebsiella pneumoniae [10], 8 µg/mL (≈ 20.9 µM); in the assay with Escherichia coli [2], 1 µg/mL (≈ 2.61 µM); in the assay on Escherichia coli [6], 4 µg/mL (≈ 10.4 µM); against Klebsiella pneumoniae [3], 1 µg/mL (≈ 2.61 µM); against Klebsiella pneumoniae [7], 4 µg/mL (≈ 10.4 µM). Besides, the MIC is ≤ 0.25 µg/mL against Escherichia coli [4], 0.38 µg/mL (≈ 0.991 µM) against Escherichia coli [8], ≤ 0.25 µg/mL in the assay with Escherichia coli [5] and 0.047 µg/mL (≈ 0.123 µM) in the assay with Escherichia coli [9].

Regarding `CO/N=C(\C(=O)N[C@@H]1C(=O)N2C(C(=O)O)=C(COC(N)=O)CS[C@H]12)c1ccco1` [CEFUROXIME], the MIC against Klebsiella pneumoniae [1] was ≥ 64 µg/mL; in the assay with Escherichia coli [2], ≥ 64 µg/mL; against Klebsiella pneumoniae [3], ≥ 64 µg/mL; against Escherichia coli [4], ≥ 64 µg/mL; with Escherichia coli [5] it was 16 µg/mL (≈ 37.7 µM).

On to `CC(C)(O/N=C(\C(=O)N[C@@H]1C(=O)N2C(C(=O)[O-])=C(C[n+]3ccccc3)CS[C@H]12)c1csc(N)n1)C(=O)O` [CEFTAZIDIME], for which the MIC against Klebsiella pneumoniae [1] is ≥ 64 µg/mL; in the assay on Escherichia coli [2], 32 µg/mL (≈ 58.5 µM); in the assay on Klebsiella pneumoniae [3], ≥ 64 µg/mL; in the assay on Escherichia coli [4] it was ≥ 64 µg/mL; with Escherichia coli [5] it was ≤ 1 µg/mL.

As to `C[C@@H](O)[C@H]1C(=O)N2C(C(=O)O)=C(S[C@@H]3CN[C@H](C(=O)Nc4cccc(C(=O)O)c4)C3)[C@H](C)[C@H]12`, the MIC against Klebsiella pneumoniae [10] is 16 µg/mL (≈ 33.6 µM); against Escherichia coli [6] it was 2 µg/mL (≈ 4.21 µM); with Klebsiella pneumoniae [7], 8 µg/mL (≈ 16.8 µM); with Escherichia coli [8], 0.125 µg/mL (≈ 0.263 µM); against Escherichia coli [9], 0.023 µg/mL (≈ 0.0484 µM).

`CO/N=C(\C(=O)N[C@@H]1C(=O)N2C(C(=O)O)=C(CSc3nc(=O)c(O)nn3C)CS[C@H]12)c1csc(N)n1` [CEFTRIAXONE]: the MIC was ≥ 64 µg/mL in the assay on Klebsiella pneumoniae [1]; 8 µg/mL (≈ 14.4 µM) against Escherichia coli [2]; 32 µg/mL (≈ 57.7 µM) in the assay on Klebsiella pneumoniae [3]; 8 µg/mL (≈ 14.4 µM) with Escherichia coli [4]; ≤ 1 µg/mL with Escherichia coli [5].

On to `O=C1CN(/N=C/c2ccc([N+](=O)[O-])o2)C(=O)N1` [NITROFURANTOIN], for which the MIC in the assay on Klebsiella pneumoniae [1] is ≥ 512 µg/mL; against Escherichia coli [2], ≤ 16 µg/mL; in the assay with Klebsiella pneumoniae [3], 64 µg/mL (≈ 269 µM); with Escherichia coli [4], ≤ 16 µg/mL; with Escherichia coli [5], ≤ 16 µg/mL.

In the case of `C[C@@H](O)[C@H]1C(=O)N2C(C(=O)O)=C(SCCNC=N)C[C@H]12` [IMIPENEM ANHYDROUS], the MIC against Klebsiella pneumoniae [1] came to 2 µg/mL (≈ 6.68 µM); in the assay with Klebsiella pneumoniae [10], 16 µg/mL (≈ 53.4 µM); against Escherichia coli [2], 4 µg/mL (≈ 13.4 µM); with Escherichia coli [6], 4 µg/mL (≈ 13.4 µM); in the assay on Klebsiella pneumoniae [3] it was 2 µg/mL (≈ 6.68 µM); with Klebsiella pneumoniae [7] it was 8 µg/mL (≈ 26.7 µM). The MIC against Escherichia coli [4] is ≤ 1 µg/mL; against Escherichia coli [8], 0.38 µg/mL (≈ 1.27 µM); with Escherichia coli [5], ≤ 1 µg/mL.

As for `NC[C@H]1O[C@H](O[C@H]2[C@H](O)[C@@H](O[C@H]3O[C@H](CO)[C@@H](O)[C@H](N)[C@H]3O)[C@H](N)C[C@@H]2N)[C@H](N)C[C@@H]1O` [TOBRAMYCIN], the MIC is ≥ 16 µg/mL with Klebsiella pneumoniae [1]; ≥ 16 µg/mL with Escherichia coli [2]; ≥ 16 µg/mL with Klebsiella pneumoniae [3]; 4 µg/mL (≈ 8.56 µM) in the assay with Escherichia coli [4]; ≤ 1 µg/mL against Escherichia coli [5].

Consider GENTAMICIN, for which the MIC was 4 µg/mL against Klebsiella pneumoniae [1]; < 1 µg/mL with Escherichia coli [2]; > 16 µg/mL against Klebsiella pneumoniae [3]; 4 µg/mL in the assay with Escherichia coli [4]; < 1 µg/mL with Escherichia coli [5].

For the molecule `CN(C)c1cc(NC(=O)CNC(C)(C)C)c(O)c2c1C[C@H]1C[C@H]3[C@H](N(C)C)C(O)=C(C(N)=O)C(=O)[C@@]3(O)C(O)=C1C2=O` [TIGECYCLINE], the MIC against Escherichia coli [6] was 0.5 µg/mL (≈ 0.854 µM); against Klebsiella pneumoniae [7] it was 1.5 µg/mL (≈ 2.56 µM); against Escherichia coli [8], 0.5 µg/mL (≈ 0.854 µM); in the assay on Escherichia coli [9] it was 0.5 µg/mL (≈ 0.854 µM).
